Measured values collected from several papers.
Protocols differ between the studies behind these lines.
Target: Serine/threonine-protein kinase D1 (PRKD1, Homo sapiens, UniProt Q15139)
One construct used (Q15139 1-912): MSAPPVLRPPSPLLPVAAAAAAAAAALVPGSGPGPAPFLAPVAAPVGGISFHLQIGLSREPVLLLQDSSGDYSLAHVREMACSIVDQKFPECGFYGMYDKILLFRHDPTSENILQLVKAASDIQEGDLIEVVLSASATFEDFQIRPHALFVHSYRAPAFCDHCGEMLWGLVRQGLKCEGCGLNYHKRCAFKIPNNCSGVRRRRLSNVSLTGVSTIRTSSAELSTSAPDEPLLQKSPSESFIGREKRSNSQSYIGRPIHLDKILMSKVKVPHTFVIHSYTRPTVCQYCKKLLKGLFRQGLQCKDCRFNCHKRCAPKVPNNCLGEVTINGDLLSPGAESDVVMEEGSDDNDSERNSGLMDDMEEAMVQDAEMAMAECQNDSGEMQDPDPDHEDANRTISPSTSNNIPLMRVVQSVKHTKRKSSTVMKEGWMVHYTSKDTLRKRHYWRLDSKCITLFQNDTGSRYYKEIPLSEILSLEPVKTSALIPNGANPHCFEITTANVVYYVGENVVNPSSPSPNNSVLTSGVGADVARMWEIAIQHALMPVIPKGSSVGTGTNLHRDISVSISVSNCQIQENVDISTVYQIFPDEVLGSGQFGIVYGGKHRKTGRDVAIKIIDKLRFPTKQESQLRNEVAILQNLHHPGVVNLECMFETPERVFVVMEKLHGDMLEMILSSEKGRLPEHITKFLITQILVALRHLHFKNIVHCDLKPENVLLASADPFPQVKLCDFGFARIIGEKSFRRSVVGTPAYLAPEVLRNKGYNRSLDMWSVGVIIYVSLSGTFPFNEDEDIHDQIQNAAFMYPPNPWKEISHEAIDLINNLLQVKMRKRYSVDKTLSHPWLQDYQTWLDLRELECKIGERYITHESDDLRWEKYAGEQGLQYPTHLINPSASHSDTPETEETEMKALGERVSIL

CC(C)(C)c1cc(C=C(C#N)C#N)cc(Br)c1O  remaining activity (enzyme activity; inhibitor; 0.5 µM): 100%
Cn1cncc1[C@](O)(COc1ccc(C#N)cc1-c1ccc(OC(F)(F)F)cc1)c1ccc(C#N)cc1  remaining binding (cell-free assay; competition with immobilised ligand; 1 µM): 99%
COc1ncccc1-c1cnn2ccc(N3CCN(C(=O)OC(C)C)CC3)nc12  remaining binding (binding; competition with immobilised ligand; 1 µM): 100%
N#CC1(c2ccccn2)CCN(Cc2cc(C(=O)O)c(=O)n3ccccc23)CC1  remaining binding (cell-free assay; competition with immobilised ligand; 1 µM): 87%
Cc1nn(C)cc1-c1nc2c(N3CCN(Cc4ccc(Cl)cc4)CC3)c(Cl)cnc2[nH]1  remaining binding (binding; competition with immobilised ligand; 1 µM): 100%
Cn1cc(-c2cc(F)cc(N3CCn4c(cc5c4CCCC5)C3=O)c2CO)cc(Nc2ccc(N3CCN(C4COC4)CC3)cn2)c1=O  inhibition (enzyme activity; inhibitor; 0.1 µM): 12%
COc1cc(Nc2ncc(F)c(Nc3ccc4c(n3)NC(=O)C(C)(C)O4)n2)cc(OC)c1OC  inhibition (binding; 10 µM): 17%
O=c1[nH]c2ccccc2n1C1CCN(Cc2ccc(-c3[nH]c4cc5ncnc5cc4nc3-c3ccccc3)cc2)CC1  remaining signal (cell-free assay; 0.5 µM): 94.7%
Cn1cc(-c2cccc(N3CCc4c(sc5c4CC(C)(C)C5)C3=O)c2CO)cc(Nc2ccncn2)c1=O  inhibition (enzyme activity; inhibitor; 1 µM): 2%
Nc1ncc(-c2nc(N3CCOCC3)nc(N3CCOCC3)n2)c(C(F)F)n1  remaining binding (binding; competition with immobilised ligand; 10 µM): 80%
